From ChEMBL document CHEMBL1153546, “Pharmacokinetics of telbivudine in subjects with various degrees of renal impairment” (Antimicrob Agents Chemother, 2007)

Key:
[1] = Renal clearance in human with normal renal function at 600 mg, po administered as single dose; type: ADME, organism-based, Kidney; conditions: in vivo, read-out: CL_renal (converted)
Summary of the method: (§1)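 Renal clearance = Au0-t/AUC0-t, where Au0-t is the cumulative unchanged drug in urine collected over 0–48 h. Plasma and urine were assayed by validated HPLC-MS/MS after a single oral dose.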

[2] = test system: Hepatitis B virus; assay: Antiviral activity against HBV in HBeAg-positive patient with chronic viral infection assessed as log reduction of serum viral DNA copies/ml at 60 mg/day after 4 weeks; type: functional
[3] = Initial decline half life in patient with end-stage renal disease at 200 mg, po administered as two single doses within 2 hrs of after completion of dialysis separated by 1 week washout period; type: ADME, organism-based; conditions: human, in vivo, read-out: alphat1/2 (converted)
Summary of the method: (§2)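 Half-lives came from noncompartmental analysis of plasma LC-MS/MS concentrations over 48 h after a single oral dose. Terminal and initial-decline t1/2 were calculated as 0.693/k, with each rate constant derived by stripping and linear regression.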

[4] = Mean cumulative urine excretion level in patient with severe renal impairment at 200 mg, po administered as single dose; type: ADME, organism-based; conditions: human, read-out: Activity
Summary of the method: (§3)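 Urine collected at –2 to 0 h predose and at 0–4, 4–8, 8–12, 12–24 and 24–48 h after a single oral dose. Unchanged telbivudine measured by validated HPLC-MS/MS (LLOQ 30 ng/ml, calibration 30–5,000 ng/ml), and amounts were summed cumulatively.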

[5] = Initial decline half life in patient with mild renal impairment at 600 mg, po administered as single dose; type: ADME, organism-based; conditions: human, in vivo, read-out: alphat1/2 (converted); summary of the method: as §2
[6] = test system: HepG2; assay: Cmax for Telbivudine triphosphate in HepG2 cells after 10 uM Telbivudine treatment; type: ADME, cell-based; conditions: human, hepg2, 10 µM; read-out: Cmax_triphosphate
[7] = test system: Homo sapiens; assay: Plasma clearance in human with normal renal function at 600 mg, po administered as single dose; type: ADME, organism-based; conditions: in vivo
Summary of the method: (§4)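 Apparent total oral plasma clearance (CL/F) = dose/AUC0-∞. AUC was obtained noncompartmentally from plasma LC-MS/MS concentrations sampled up to 48 h after a single oral dose.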

[8] = Cmax in patient with severe renal impairment at 200 mg, po administered as single dose; type: ADME, organism-based; parameters: dose 200 mg, route oral; conditions: human, in vivo
Summary of the method: (§5)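 Plasma telbivudine after one oral dose, sampled predose through 48 h and quantified by validated LC-MS/MS (LLOQ 10 ng/ml, transition 243.0→127.1 m/z). Cmax was read directly from the observed concentration-time data.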

[9] = Renal clearance in patient with moderate renal impairment at 400 mg, po administered as single dose; type: ADME, organism-based, Kidney; conditions: human, in vivo, read-out: CL_renal (converted); summary of the method: as §1
[10] = Renal clearance in patient with mild renal impairment at 600 mg, po administered as single dose; type: ADME, organism-based, Kidney; conditions: human, in vivo, read-out: CL_renal (converted); summary of the method: as §1
[11] = Elimination half life in patient with end-stage renal disease at 200 mg, po administered as two single doses within 2 hrs of after completion of dialysis separated by 1 week washout period; type: ADME, organism-based; conditions: human, in vivo, read-out: beta t1/2 (converted); summary of the method: as §2
[12] = Plasma clearance in patient with moderate renal impairment at 400 mg, po administered as single dose; type: ADME, organism-based; conditions: human; summary of the method: as §4
[13] = Cmax in patient with mild renal impairment at 600 mg, po administered as single dose; type: ADME, organism-based; parameters: dose 600 mg, route oral; conditions: human, in vivo; summary of the method: as §5
[14] = test system: Homo sapiens; assay: AUC (0 to infinity) in human with normal renal function at 600 mg, po administered as single dose; type: ADME, organism-based, Plasma; parameters: dose 600 mg, route oral, time infinity; conditions: in vivo
Summary of the method: (§6)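 Single oral telbivudine dose. Heparinized blood was drawn predose and up to 48 h postdose, with extra paired dialyzer samples for predialysis dosing. Plasma was stored at –20°C and assayed by validated HPLC-MS/MS (LLOQ 10 ng/ml, range 10–5,000 ng/ml). Noncompartmental analysis: AUC0-t by linear trapezoidal rule to last measurable concentration; AUC0-∞ = AUC0-t + Ct/kel.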

[15] = Cmax in patient with end-stage renal disease at 200 mg, po administered as two single doses within 2 hrs of after completion of dialysis separated by 1 week washout period; type: ADME, organism-based; parameters: dose 200 mg, route oral; conditions: human, in vivo; summary of the method: as §5
[16] = Cmax in human with normal renal function at 600 mg, po administered as single dose; type: ADME, organism-based; parameters: dose 600 mg, route oral; conditions: in vivo; summary of the method: as §5
[17] = Mean cumulative urine excretion level in patient with mild renal impairment at 600 mg, po administered as single dose; type: ADME, organism-based; conditions: human, read-out: Activity; summary of the method: as §3
[18] = Plasma clearance in patient with severe renal impairment at 200 mg, po administered as single dose; type: ADME, organism-based; conditions: human; summary of the method: as §4
[19] = Elimination half life in patient with moderate renal impairment at 400 mg, po administered as single dose; type: ADME, organism-based; conditions: human, in vivo, read-out: beta t1/2 (converted); summary of the method: as §2
[20] = AUC (0 to infinity) in patient with end-stage renal disease at 200 mg, po administered as two single doses 2 hrs before dialysis separated by 1 week washout period; type: ADME, organism-based; parameters: dose 200 mg, route oral, time infinity; conditions: human, plasma; summary of the method: as §6
[21] = AUC (0 to t) in patient with end-stage renal disease at 200 mg, po disease as two single doses 2 hrs before dialysis separated by 1 week washout period; type: ADME, organism-based; conditions: human, plasma; summary of the method: as §6
[22] = AUC (0 to infinity) in patient with mild renal impairment at 600 mg, po administered as single dose; type: ADME, organism-based; parameters: dose 600 mg, route oral, time infinity; conditions: human, plasma; summary of the method: as §6
[23] = AUC (0 to t) in patient with end-stage renal disease at 200 mg, po administered as two single doses within 2 hrs of after completion of dialysis separated by 1 week washout period; type: ADME, organism-based; conditions: human, plasma; summary of the method: as §6
[24] = Mean cumulative urine excretion level in patient with moderate renal impairment at 400 mg, po administered as single dose; type: ADME, organism-based; conditions: human, read-out: Activity; summary of the method: as §3
[25] = AUC (0 to infinity) in patient with moderate renal impairment at 400 mg, po administered as single dose; type: ADME, organism-based; parameters: dose 400 mg, time infinity, route oral; conditions: human, plasma; summary of the method: as §6
[26] = Tmax in patient with severe renal impairment at 200 mg, po administered as single dose; type: ADME, organism-based; conditions: human, in vivo
Summary of the method: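 Single oral dose. Plasma was frozen at –20°C. Assay by validated HPLC-MS/MS (LLOQ 10 ng/ml, calibration 10–5,000 ng/ml, m/z 243.0→127.1). Tmax was read directly from the concentration-time data, with noncompartmental analysis.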

[27] = Mean cumulative urine excretion level in human with normal renal function at 600 mg, po administered as single dose; type: ADME, organism-based; conditions: read-out: Activity; summary of the method: as §3
[28] = Initial decline half life in human with normal renal function at 600 mg, po administered as single dose; type: ADME, organism-based; conditions: in vivo, read-out: alphat1/2 (converted); summary of the method: as §2

What does the source list for Cc1cn([C@@H]2C[C@@H](O)[C@H](CO)O2)c(=O)[nH]c1=O [TELBIVUDINE]?
CL renal [1]: 127 mL/min; Activity [2]: 3.6 mL⁻¹; half-life [3]: 4.87 h; dose excreted [4]: 8%; half-life [5]: 3.42 h; Cmax [6]: 30 µM; CL [7]: 7.6 L/h; Cmax [8]: 1600 ng/mL; CL renal [9]: 43.3 mL/min; CL renal [10]: 83.3 mL/min; half-life [11]: 37.9 h; CL/F [12]: 227 mL/min; Cmax [13]: 3200 ng/mL; AUC [14]: 28500 ng·h/mL; Cmax [15]: 2100 ng/mL; Cmax [16]: 3400 ng/mL; dose excreted [17]: 23.6%; CL/F [18]: 118 mL/min; half-life [19]: 31.2 h; AUC(0-inf) [20]: 43400 ng·h/mL; AUC(0-t) [21]: 26500 ng·h/mL; AUC(0-inf) [22]: 32500 ng·h/mL; AUC(0-t) [23]: 41800 ng·h/mL; dose excreted [24]: 19.8%; AUC(0-inf) [25]: 36000 ng·h/mL; Tmax [26]: 4 h; dose excreted [27]: 31.5%; half-life [28]: 2.32 h
